pIC50: −log10 of the molar value. Activity calls are given as the source filed them. No cut-off for these calls is given here.
Experiments:
[1] = target: Histone deacetylase (HDAC1 and HDAC2) (Homo sapiens, UniProt Q13547+Q92769); assay: Inhibition of HDAC1/2 in human HeLa cell nuclear extract using Fluor de Lys as substrate after 15 mins by fluorometric analysis; type: protein assay
[2] = target: T1, Protein deacetylase HDAC6 (Homo sapiens, UniProt Q9UBN7); assay: Inhibition of HDAC6 in human HeLa cell nuclear extract using Fluor de Lys as substrate after 15 mins by fluorometric analysis
T1 sequence (Q9UBN7 whole entry): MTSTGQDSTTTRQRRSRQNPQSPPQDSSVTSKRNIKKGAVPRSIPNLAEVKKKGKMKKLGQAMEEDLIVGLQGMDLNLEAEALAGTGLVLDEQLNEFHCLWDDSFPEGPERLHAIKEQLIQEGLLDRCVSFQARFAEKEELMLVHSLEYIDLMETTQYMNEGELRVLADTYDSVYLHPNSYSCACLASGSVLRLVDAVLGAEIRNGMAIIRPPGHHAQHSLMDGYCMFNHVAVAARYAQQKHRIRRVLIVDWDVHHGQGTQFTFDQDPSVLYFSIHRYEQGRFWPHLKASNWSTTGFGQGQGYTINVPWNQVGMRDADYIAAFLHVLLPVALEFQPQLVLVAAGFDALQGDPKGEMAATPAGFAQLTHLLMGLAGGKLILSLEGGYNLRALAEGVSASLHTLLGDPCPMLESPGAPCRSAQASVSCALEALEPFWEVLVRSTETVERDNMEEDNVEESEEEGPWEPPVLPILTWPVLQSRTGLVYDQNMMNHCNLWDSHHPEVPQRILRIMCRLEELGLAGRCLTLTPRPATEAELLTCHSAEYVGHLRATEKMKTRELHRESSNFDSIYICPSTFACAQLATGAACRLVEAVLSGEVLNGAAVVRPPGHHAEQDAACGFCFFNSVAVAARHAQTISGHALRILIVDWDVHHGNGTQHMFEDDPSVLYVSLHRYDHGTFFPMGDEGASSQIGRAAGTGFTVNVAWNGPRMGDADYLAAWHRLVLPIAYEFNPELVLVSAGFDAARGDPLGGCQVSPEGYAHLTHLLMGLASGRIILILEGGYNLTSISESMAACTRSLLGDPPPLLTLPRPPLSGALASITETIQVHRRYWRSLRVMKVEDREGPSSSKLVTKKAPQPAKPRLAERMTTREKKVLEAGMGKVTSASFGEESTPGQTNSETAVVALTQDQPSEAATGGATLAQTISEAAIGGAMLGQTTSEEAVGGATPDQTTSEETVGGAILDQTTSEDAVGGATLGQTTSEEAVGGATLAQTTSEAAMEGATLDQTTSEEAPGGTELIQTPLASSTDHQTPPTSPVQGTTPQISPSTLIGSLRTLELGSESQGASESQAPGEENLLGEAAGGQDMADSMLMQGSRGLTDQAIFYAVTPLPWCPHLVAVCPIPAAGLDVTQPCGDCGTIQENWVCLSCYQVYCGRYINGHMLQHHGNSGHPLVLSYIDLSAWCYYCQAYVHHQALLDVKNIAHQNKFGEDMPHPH

DU-145 = assay: Antiproliferative activity against human DU145 cells after 72 hrs by MTS assay; type: functional, cell-based; conditions: DU-145, 72 h
Procedure, shortened: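 DU-145 cells passaged 24 h before dosing and exposed 72 h; compounds from 10 mM DMSO stocks; controls given media with 0.1% DMSO; 37°C, 5% CO2. Viability read by MTS assay, with Trypan Blue staining also used. IC50 from the average of two experiments, each run in triplicate.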

SK-MES-1 = assay: Antiproliferative activity against human SKMES1 cells after 72 hrs by MTS assay; type: functional, cell-based; conditions: SK-MES-1, 72 h
[3] = target: T2, Protein deacetylase HDAC6 (Homo sapiens) (UniProt Q9UBN7); assay: Inhibition of HDAC6-mediated tubulin acetylation in human DU145 cells at 90 nM after 4 hrs by Western blot analysis; type: cell-based; conditions: DU-145
T2 sequence (whole entry): T1 sequence (Q9UBN7 whole entry)
Procedure, shortened: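 DU-145 cells passaged 24 h before dosing, then treated 4 h, with no more than 0.1% DMSO including controls. Lysis in RIPA buffer with protease inhibitors, protein quantified against a BSA standard, SDS-PAGE and transfer. Blots probed with rabbit anti-tubulin and mouse anti-acetyl tubulin, read by near-infrared imaging at 700/800 nm.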

[4] = target: T3, Histone deacetylase (Homo sapiens) (UniProt Q13547+O15379+Q9UBN7+Q92769+Q9UQL6+Q8WUI4+Q9BY41+Q96DB2+P56524+Q9UKV0+Q969S8); assay: Inhibition of HDAC in human DU145 cells assessed as upregulation of p21 expression at IC50 concentration after 4 hrs by Western blot analysis relative to control; type: cell-based; conditions: DU-145
Procedure, shortened: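 Lysed in RIPA with protease inhibitors, cleared 14,000 RPM at 4°C. Immunoblotted, probing acetylated versus total tubulin; p21 also checked. Near-infrared detection at 700/800 nm.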

[5] = target: DNA topoisomerase 2-alpha (Homo sapiens) (UniProt P11388); assay: Inhibition of topoisomerase 2 in human DU145 cells assessed as stabilization of enzyme-DNA cleavage complex at 130 nM after 30 mins by immunoblot analysis relative to control; type: cell-based; conditions: DU-145
Procedure, shortened: (§1)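 DU-145 cells dosed 30 min or 72 h; controls given 0.1% DMSO. 72 h samples equalized to the 30 min cell count before lysis in 1% sarkosyl. Lysates spun on a CsCl gradient at 31,000 RPM, room temperature, 12 h. Fractions holding Topo II–DNA complexes found by A260, slot-blotted onto nitrocellulose, and immunoblotted for Topo II.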

[6] = target: DNA topoisomerase 2-alpha (Homo sapiens) (UniProt P11388); assay: Inhibition of topoisomerase 2 in human DU145 cells assessed as stabilization of enzyme-DNA cleavage complex at 130 nM after 72 hrs by immunoblot analysis; type: cell-based; conditions: DU-145; procedure, shortened: as §1
[7] = Drug uptake in human A549 cell cytosol at 1 uM after 4 hrs by confocal microscopic analysis; type: ADME, cell-based
Procedure, shortened: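 Cells plated on glass coverslips 24 h ahead, then given fresh media with compound at 1 μM for 4 h. After a PBS wash, coverslips were mounted and intracellular distribution imaged by confocal microscopy, excitation 488 nm. Done in DU-145 cells, with A549 lung tumor cells also examined.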

[8] = target: T3, Histone deacetylase (Homo sapiens); conditions: DU-145, 0.5 to 1 uM

DNA topoisomerase 2-alpha (Homo sapiens), sequence (P11388 whole entry): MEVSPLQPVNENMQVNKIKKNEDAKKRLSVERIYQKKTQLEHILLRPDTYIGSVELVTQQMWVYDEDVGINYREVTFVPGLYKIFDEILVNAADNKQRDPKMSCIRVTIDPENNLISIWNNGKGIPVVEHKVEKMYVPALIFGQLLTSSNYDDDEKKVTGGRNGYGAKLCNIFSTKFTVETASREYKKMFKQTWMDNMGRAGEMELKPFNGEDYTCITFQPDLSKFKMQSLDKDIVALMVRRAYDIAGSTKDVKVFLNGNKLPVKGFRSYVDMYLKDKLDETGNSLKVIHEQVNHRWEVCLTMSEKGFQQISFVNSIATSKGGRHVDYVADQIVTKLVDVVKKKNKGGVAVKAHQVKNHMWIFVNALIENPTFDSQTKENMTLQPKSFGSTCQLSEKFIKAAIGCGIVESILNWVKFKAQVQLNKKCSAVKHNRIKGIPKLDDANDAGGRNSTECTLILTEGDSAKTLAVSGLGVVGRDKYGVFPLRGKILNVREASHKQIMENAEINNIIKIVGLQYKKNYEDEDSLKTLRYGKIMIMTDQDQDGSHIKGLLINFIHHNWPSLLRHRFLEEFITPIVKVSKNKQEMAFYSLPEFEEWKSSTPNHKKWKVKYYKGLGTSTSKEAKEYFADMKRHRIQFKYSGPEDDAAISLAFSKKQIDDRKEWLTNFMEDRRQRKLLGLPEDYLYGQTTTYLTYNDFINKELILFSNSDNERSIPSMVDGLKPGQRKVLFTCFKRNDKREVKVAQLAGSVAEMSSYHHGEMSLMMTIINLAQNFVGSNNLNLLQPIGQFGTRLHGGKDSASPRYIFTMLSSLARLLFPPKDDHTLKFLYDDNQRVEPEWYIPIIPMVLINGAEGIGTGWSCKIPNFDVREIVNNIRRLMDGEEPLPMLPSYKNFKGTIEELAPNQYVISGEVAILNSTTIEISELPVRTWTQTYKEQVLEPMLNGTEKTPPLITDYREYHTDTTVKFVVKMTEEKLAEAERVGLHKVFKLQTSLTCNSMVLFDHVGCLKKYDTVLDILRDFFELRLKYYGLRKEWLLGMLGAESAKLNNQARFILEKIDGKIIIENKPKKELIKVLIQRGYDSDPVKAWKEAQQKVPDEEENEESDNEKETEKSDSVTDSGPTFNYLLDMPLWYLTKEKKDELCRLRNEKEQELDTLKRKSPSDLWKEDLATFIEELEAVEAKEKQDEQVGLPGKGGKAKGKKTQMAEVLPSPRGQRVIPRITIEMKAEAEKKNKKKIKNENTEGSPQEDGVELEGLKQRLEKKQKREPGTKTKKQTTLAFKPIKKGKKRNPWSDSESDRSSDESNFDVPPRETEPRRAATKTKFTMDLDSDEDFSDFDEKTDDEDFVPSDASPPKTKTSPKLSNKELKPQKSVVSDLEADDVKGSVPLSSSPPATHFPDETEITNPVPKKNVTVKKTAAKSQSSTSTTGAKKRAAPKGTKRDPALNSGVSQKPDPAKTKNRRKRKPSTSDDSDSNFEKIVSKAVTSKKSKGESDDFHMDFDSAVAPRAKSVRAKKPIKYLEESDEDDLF

With `COc1cccc2c1C(=O)c1c(O)c3c(c(O)c1C2=O)C[C@@](O)(C(C)=O)C[C@@H]3O[C@H]1C[C@H](NCc2ccc(NC(=O)CCCCCCC(=O)NO)cc2)[C@H](O)[C@H](C)O1` the IC50 [1] was 64.7 nM, the pIC50 [2] was 7.70 and the pIC50 (DU-145) was 6.89. The pIC50 (SK-MES-1) was 6.33, the inhibition [3] was “Active” and the Activity [4] was “inactive”. For the same molecule, the inhibition [5] was “inactive”, the inhibition [6] was “Active” and the Drug uptake [7] was “Active”. For the same molecule, the inhibition [8] was “Active”.

— ChEMBL document CHEMBL2021781, “Dual targeting of histone deacetylase and topoisomerase II with novel bifunctional inhibitors” (J Med Chem, 2012)
